Compounds with a hit are over-represented: about 0.99% of the library has one in this group of screens.
MT1-MMP act inh = blockers of MT1-MMP proenzyme processing, primary screen, HT1080 RFP-PRO-GFP cells, GFP/RFP fluorescence. AID 651647, 2012. GFP/RFP ratio change, % at 20 µM. hit rate 0.061% among 360,000. GFP/RFP ratio fluorescence, overnight; percent of plate control window, DMSO zero. Matrix metalloproteinase-14 (Homo sapiens), P50281;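 active = GFP/RFP ratio change of at least 30% with cell ATP level not reduced by more than half and red fluorescence within 50% of control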
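Material: RFP-PRO-GFP reporter HT1080 cells. Dosing: single-point 20 µM compound, 1% DMSO. Controls: DMSO and RFP-L50D-GFP cell wells. Timing: cells overnight before dosing, compound overnight, 37 °C, 5% CO2. Measure: GFP/RFP fluorescence ratio.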
TLR4-MyD88 BLA = inhibitors of TLR4-MyD88 association in cells, primary screen, cell-based, HeLa CL3-4, BLA complementation, FRET ratio; Toll-like receptor 4 (Homo sapiens) + Myeloid differentiation primary response protein …; HeLa CL3-4 TLR4/MyD88 BLA complementation; inhibition, % at 8.4 µM; hit rate 0.18% among 200,000; AID 861, 2007; in the data active = inhibition above about 25%;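 note: 0% = vehicle and 100% = reference inhibitor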
SKN-1 inh = suppressors of acrylamide-induced Pgst-4::GFP reporter in worms, primary screen, SKN-1 inhibitor project, whole organism, uHTS, GFP/RFP fluorescence ratio, strain VP596. C. elegans VP596 Pgst-4::GFP/RFP ratio, 24 h. inhibition, % at 21.8 µM. hit rate 0.49% among 360,000. AID 624304, 2012;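 active = interference check ratio from 0.5 to 1.5 plus GFP to RFP signal ratio inhibition reaching or exceeding a fixed threshold, cut at about 30% in these data, passing the limit was not always enough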
NOD2-RIPK2 inh = NOD2-RIPK2 binding disruptors in cells, primary screen, fluorescence, CHO cells, BLA complementation | Receptor-interacting serine/threonine-protein kinase 2 (Homo sapiens), O43353 | CCF4 ratio | inhibition, % at 4.98 µM | hit rate 0.38% among 360,000; in the data active = inhibition above about 21%;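 note: 0% = vehicle only and 100% = reference blocker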
TLR9-MyD88 inh = inhibitors of TLR9-MyD88 association in cells, primary screen, cell-based, CHO, BLA complementation, fluorescence; CCF4 FRET ratio; inhibition, % at 4.98 µM; hit rate 0.21% among 340,000; AID 504734, 2011;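 active = inhibition above the mean over all tested compounds plus 3 SD, cut at about 21% in these data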;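 note: 0% = DMSO only wells and 100% = clavulanate BLA inhibitor control wells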
The depositor's hits bear a star; nt = no result given.

SMILES	MT1-MMP act inh	TLR4-MyD88 BLA	SKN-1 inh	NOD2-RIPK2 inh	TLR9-MyD88 inh
COc1cc(N2CCOCC2)ccc1/C=C1\C(=O)NC(=O)N(C2CCCCC2)C1=O	1.3	8.4	50.2*	1.7	0.6
C=CCn1c(C)c(C=C2C(=O)NC(=O)NC2=O)c2ccccc21	2.1	nt	39.6*	-7.0	11.1
CN1C(=O)C(=Cc2sc(=O)n(-c3ccccc3)c2N2CCCCC2)C(=O)N(C)C1=O	-65.5	nt	38.5*	-3.3	-0.4
CSc1ncc(CN2CCCC(C(=O)c3cccc(Cl)c3)C2)cn1 (centres undefined)	-2.4	9.9	2.9	-0.6	3.3
CC1([N+](=O)[O-])COP(=O)(NCc2cccnc2)OC1 (centres undefined)	-4.3	nt	-2.1	-4.1	-17.4
Cc1ccc(-n2c(O)c(C=Nc3ccc(S(=O)(=O)N(C)C)cc3)c(=O)[nH]c2=O)cc1	-206.7	3.5	33.8*	-8.2	4.5
CCN(CC)c1ccc(/C=C2/C(=O)NC(=O)N(CC3CCCO3)C2=O)cc1 (centres undefined)	-25.3	-4.1	52.3	2.8	1.8
N#CC(C#N)=Cc1ccc(O)c(O)c1	-0.4	nt	-23.2	1.8	3.2
CC1(C)CC(n2[nH]c(=O)c3c2NC(=O)CSC3c2ccc(F)cc2)CCO1 (centres undefined)	1.6	-6.5	-3.3	-12.0	3.0
O=C1NC2C(=CC(O)C(O)C2O)c2cc3c(cc21)OCO3 (centres undefined)	-41.8	nt	39.9*	15.4	4.2
Cc1c(-c2cccc(Cl)c2)nc2ccccc2c1C(=O)N1CCC2(CC1)OCCO2	-2.7	nt	-6.2	-1.0	-10.2
CN1C(=O)/C(=C\c2ccc(Br)s2)C(=O)NC1=S	nt	nt	37.3*	-3.6	-14.0
O=C1/C(=C/c2ccccc2)C[C@@]2(O)[C@H]3Cc4ccc(O)c5c4[C@@]2(CCN3CC2CC2)C1O5 (some centres undefined)	-6.8	nt	-3.9	35.0*	7.3
COc1ccc(CN2CCN(c3ccccc3F)CC2)cc1O	-2.3	-1.7	46.4*	-1.5	-9.1
CC1=NN(c2ccccc2)C(=O)C1/C=C1/C(=O)NC(=O)N(c2cccc(C)c2)C1=O (centres undefined)	nt	-14.5	nt	nt	nt
O=C(c1ccc(Cl)cc1)C1CCCN(Cc2ccc3ncccc3c2)C1 (centres undefined)	-11.7	4.2	-8.6	5.1	8.5
O=C(CCc1ccccc1)N1Cc2cc(N3CCOCC3)ccc2-n2nncc2C1	2.5	nt	7.6	-13.3	nt
Cc1ccc(N=Cc2c(O)n(-c3ccc(C)cc3)c(=O)[nH]c2=O)cc1	-1.2	nt	25.1	-4.3	-11.8
COC(=O)[C@]12OC[C@]34C([C@@H](O)[C@@H]1O)[C@]1(C)CC(=O)C(O)=C(C)[C@@H]1C[C@H]3OC(=O)[C@H](O)[C@@H]24 (some centres undefined)	-54.2	nt	18.7	26.4*	-5.6
CCOP(=O)(Nc1ccc2c(c1)C(=NNC(N)=S)c1ccccc1-2)OCC	4.2	nt	11.0	-4.9	-8.1
CCCCN1C(=O)/C(=C/c2ccc(N(C)C)cc2)C(=O)N(Cc2ccco2)C1=O	-62.5	0.9	39.9*	3.2	3.6
c1ccc(N2C3C4CC(C5CCCC54)C32)cc1 (centres undefined)	2.5	nt	-1.5	-7.8	-4.3
C=C(C)[C@@]12OC3(c4ccccc4)O[C@@H]1C1[C@@H]4O[C@]4(CO)[C@@H](O)[C@]4(O)C(=O)C(C)=C[C@H]4[C@@]1(O3)[C@H](C)[C@H]2OC(=O)/C=C/C=C/c1ccccc1 (some centres undefined)	-17.9	nt	70.2*	-1.7	3.7
CC(C)(C)c1cc(C=C(C#N)C#N)cc(C(C)(C)C)c1O	4.9	nt	41.8*	2.8	3.2
OCC[n+]1c2ccccc2nc2ccc(N3CCOCC3)cc21	11.4	nt	37.6*	1.1	nt
SMILES	MT1-MMP act inh	TLR4-MyD88 BLA	SKN-1 inh	NOD2-RIPK2 inh	TLR9-MyD88 inh
CCN1C(=O)NC(=O)/C(=C\c2ccc(N3CCOCC3)cc2OC)C1=O	nt	-1.6	nt	nt	nt
C=CCN1C(=O)C2(C(C(=O)OCC)=C(N)Oc3ccccc32)C2=C1CCCC2=O (centres undefined)	4.5	7.9	36.9*	-4.9	4.0
Oc1ccc(/C=N/NP(=S)(c2ccccc2)c2ccccc2)cc1	-2.4	-9.7	37.8*	0.1	-4.5
NCC(O)c1cc(O)c(O)cc1F (centres undefined)	4.1	nt	-8.6	-19.1	9.4
COC(=O)C1=C(c2cccc(OCc3ccccc3)c2)C[C@@H]2CC[C@H]1N2C(=O)NC1CCN(Cc2ccccc2)CC1	1.7	nt	-15.3	3.4	9.8
CCN(CC)c1ccc(/C=C2\C(=O)NC(=O)N(Cc3ccco3)C2=O)cc1	-34.9	6.7	48.1*	-10.2	6.8
O=C1c2ccccc2-c2cc3ccccc3cc21	-0.1	nt	29.9	-11.0	-7.1
COc1ccc(CN2CCCC(C(=O)c3cccc(Cl)c3)C2)cc1 (centres undefined)	-0.8	nt	43.2*	0.5	-6.0
CNC(=O)Oc1cccc(-c2cn3cc(OC(=O)NC)ccc3n2)c1	nt	-3.9	49.6*	-24.1	4.8
COc1cc(/C=N/NP(=S)(c2ccccc2)c2ccccc2)ccc1O	0.0	-0.1	16.7	-7.9	-1.2
CCn1c(=O)n(CC(=O)N2CCC3(CC2)OCCO3)c(=O)c2ccccc21	2.0	5.1	0.0	-10.1	8.3
ClCC(Br)CBr (centres undefined)	0.2	nt	2.0	5.9	-15.3
COC(=O)C[C@]1(C(=O)OC)CN(C#N)N(c2ccc(Cl)cc2)C12c1ccccc1-c1ccccc12	-19.4	3.7	8.0	55.0*	7.4
Cc1cccc(N2C(=O)NC(=O)/C(=C\c3ccc4c(c3)CCCN4Cc3ccccc3)C2=O)c1	-5.8	-9.0	39.6*	-1.1	1.1
O=C1NC(=S)NC(=O)C1=Cc1ccc(Br)s1	-12.5	nt	20.3	2.0	0.6
O=C1C=C(N2CC2)c2ccccc2C1=O	19.4	nt	36.8*	-4.6	8.1
CCOC(=O)[C@]12Cc3cc(Cl)ccc3[C@H]1N(CC(=O)OC)C(=O)c1ccccc12	-2.8	nt	-0.9	18.6	nt
Cc1ccccc1N1C(=O)NC(=O)/C(=C\c2cc(Br)c(N3CCOCC3)o2)C1=O	-122.5	-2.4	37.6*	-13.2	1.4
CCCCC(C)C(OC(=O)CC(CC(=O)O)C(=O)O)C(CC(C)CC(O)CCCCC(O)CC(O)C(C)N)OC(=O)CC(CC(=O)O)C(=O)O (centres undefined)	-0.1	6.8	2.8	-6.1	-9.5
